Data reported in ChEMBL document CHEMBL3600329, “Synthesis, biological profiling and mechanistic studies of 4-aminoquinoline-based heterodimeric compounds with dual trypanocidal-antiplasmodial activity” (Bioorg Med Chem, 2015).

Legend:
Trypanothione reductase = Trypanothione reductase (Trypanosoma brucei brucei, UniProt P39051); assay: Inhibition of Trypanosoma brucei recombinant Trypanothione reductase assessed as decrease in (T[SH]2) formation using trypanothione disulfide as substrate after 15 mins by colorimetric analysis
[1] = Inhibition of beta-haematin formation by microplate reader analysis relative to hemin; format: physicochemical
Procedure, shortened: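 Haemin chloride (8 mM stock in DMSO) mixed with serial compound dilutions (0.5-32 mM) in 25% DMSO; formation initiated with 8 M acetate buffer pH 5.0, 18 h at 37 °C. Pellets washed with DMSO, β-haematin dissolved in 0.1 M NaOH, OD 400 nm read versus drug-free controls; BHIA50 expressed as compound equivalents relative to haemin, by linear regression.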

Trypanosoma brucei [2] = assay: Selectivity index, ratio of IC50 for inhibition of Trypanosoma brucei recombinant Trypanothione reductase to IC50 for trypanocidal activity against bloodstream form of Trypanosoma brucei 221
Trypanosoma brucei [3] = assay: Trypanocidal activity against bloodstream form of Trypanosoma brucei 221 assessed as inhibition of parasite growth at pH 7.4 after 48 hrs by Spectramax plate reader analysis; format: functional, organism-based; conditions: Trypanosoma brucei, 221, 48 h
Procedure, shortened: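 Bloodstream-form T. brucei strain 221 grown at 37 °C in modified Iscove's medium; log-phase cells diluted to 0.25 × 10^5 mL⁻¹, exposed to a range of compound concentrations in triplicate at 37 °C. Resazurin added after 48 h, read after a further 16 h. IC50 and IC90 = concentrations inhibiting growth 50% and 90%; mean of triplicate experiments ± SEM.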

[4] = Selectivity index, ratio of IC50 for rat L6 cells to IC50 for bloodstream form of Trypanosoma brucei 221; format: toxicity, cell-based; conditions: read-out: Ratio IC50
Procedure, shortened: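 IC50 ratio, L6 over T. brucei. L6 cells seeded at 1×10^4 mL⁻¹ with compound, 6 days at 37 °C, then resazurin, 8 h more, fluorescence read. Log-phase bloodstream T. brucei 221 in modified Iscove's medium at 0.25 × 105 mL⁻¹, compound range in triplicate, 37 °C; resazurin at 48 h, read after 16 h more.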

L6 = assay: Cytotoxicity against rat L6 cells assessed as inhibition of cell growth after 6 days by Spectramax fluorescence plate reader analysis; format: cell-based; conditions: L6, 144 h
Procedure, shortened: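 L6 rat skeletal myoblasts seeded at 1×10^4 mL⁻¹ in growth medium containing a range of compound concentrations, incubated 6 days at 37 °C; resazurin added, fluorescence read after a further 8 h. IC50 = concentration inhibiting growth by 50%; mean of triplicate experiments ± SEM.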

Plasmodium falciparum = assay: Antiplasmodial activity against chloroquine-resistant Plasmodium falciparum K1 infected in human A+ erythrocytes assessed as inhibition of parasite growth after 48 hrs by LDH assay; format: functional, organism-based; conditions: K1, 48 h
Procedure, shortened: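 Ring-stage cultures in human A+ erythrocytes (RPMI 1640, A+ serum, D-glucose), 2.5% haematocrit, 1% parasitaemia; twofold serial dilutions in duplicate, DMSO ≤0.5% final. 48 h at 37 °C under 93% N2/3% O2/4% CO2. Growth read as lactate dehydrogenase activity (APAD, lactate, diaphorase, NBT; 550 nm); % inhibition vs controls; IC50 by linear regression; mean of triplicate experiments.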

[5] = Selectivity index, ratio of IC50 for rat L6 cells to IC50 for chloroquine-resistant Plasmodium falciparum K1; format: toxicity, cell-based; conditions: read-out: Ratio IC50
Procedure, shortened: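 IC50 ratio, L6 over P. falciparum K1. L6 cells seeded at 1×10^4 mL⁻¹ with compound, 6 days at 37 °C, resazurin added, fluorescence after 8 h. Parasites in A+ erythrocytes (2.5% haematocrit, 1% parasitaemia) with twofold dilutions, 48 h at 37 °C in low-oxygen gas; growth read by LDH activity at 550 nm.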

Chain of Trypanothione reductase (P39051 whole entry): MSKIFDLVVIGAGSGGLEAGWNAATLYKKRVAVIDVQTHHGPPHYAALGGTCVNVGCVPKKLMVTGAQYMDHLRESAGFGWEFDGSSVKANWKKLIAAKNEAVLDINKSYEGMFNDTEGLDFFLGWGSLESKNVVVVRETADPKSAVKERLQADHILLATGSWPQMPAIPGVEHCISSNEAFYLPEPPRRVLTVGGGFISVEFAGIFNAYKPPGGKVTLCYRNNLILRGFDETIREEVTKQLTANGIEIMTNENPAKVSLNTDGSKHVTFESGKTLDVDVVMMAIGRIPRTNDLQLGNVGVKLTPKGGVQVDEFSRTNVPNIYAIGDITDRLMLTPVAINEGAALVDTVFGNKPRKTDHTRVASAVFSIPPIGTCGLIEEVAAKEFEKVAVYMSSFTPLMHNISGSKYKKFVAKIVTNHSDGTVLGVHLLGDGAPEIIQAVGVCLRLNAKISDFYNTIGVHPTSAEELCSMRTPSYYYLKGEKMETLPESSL

SMILES	IC50 (Trypanothione reductase)	IC50 [1]	Ratio IC50 (Trypanosoma brucei [2])	IC50 (Trypanosoma brucei [3])	IC90 (Trypanosoma brucei [3])	selectivity ratio [4]	IC50 (L6)	IC50 (Plasmodium falciparum)	selectivity ratio [5]
CC1=CC2Cc3nc4cc(Cl)ccc4c(N)c3C(C1)C2 (centres undefined) [HUPRINE Y]	5000 nM	> 4 equiv	8.2	–	–	–	–	–	–
COc1cc2c(cc1OC)CC(CC1CCN(CCCNc3c4c(nc5cc(Cl)ccc35)CC3C=C(C)CC4C3)CC1)C2 (centres undefined)	4880 nM	0.42 equiv	29	170 nM	350 nM	12	2060 nM	–	–
CC1=CC2Cc3nc4cc(Cl)ccc4c(NCCCCCCCCNc4c5c(nc6ccccc46)CCCC5)c3C(C1)C2 (centres undefined)	870 nM	0.19 equiv	6	150 nM	290 nM	7.4	1110 nM	390 nM	2.8
